This is a sample that favours compounds with a hit; in the whole collection about 27% have one here.
Cav3 T inh: inhibitors of human Cav3.2 T-type calcium channel | hit rate 4% among 100,000 | B-score at 10 µM | AID 449739 | Cav3.2-expressing cells, Fluo-4 calcium fluorescence FDSS; active compounds read low;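 active = single-dose well whose peak fluorescence ratio is a statistical outlier from its plate by either plate-standardised score or position-corrected B-score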
CYP2C9 act: increases human cytochrome P450 2C9 activity. P11712. recombinant CYP2C9, luciferin-H conversion, luminescence; active compounds read high; factor 1 = untreated enzyme, 0 = blocked. activation factor at 5 µM. hit rate 1.4% among 96,000;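 active = activation factor of 2 or more for CYP2C9 at a 5 µM dose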
Target sequence (P11712 whole entry, looked up): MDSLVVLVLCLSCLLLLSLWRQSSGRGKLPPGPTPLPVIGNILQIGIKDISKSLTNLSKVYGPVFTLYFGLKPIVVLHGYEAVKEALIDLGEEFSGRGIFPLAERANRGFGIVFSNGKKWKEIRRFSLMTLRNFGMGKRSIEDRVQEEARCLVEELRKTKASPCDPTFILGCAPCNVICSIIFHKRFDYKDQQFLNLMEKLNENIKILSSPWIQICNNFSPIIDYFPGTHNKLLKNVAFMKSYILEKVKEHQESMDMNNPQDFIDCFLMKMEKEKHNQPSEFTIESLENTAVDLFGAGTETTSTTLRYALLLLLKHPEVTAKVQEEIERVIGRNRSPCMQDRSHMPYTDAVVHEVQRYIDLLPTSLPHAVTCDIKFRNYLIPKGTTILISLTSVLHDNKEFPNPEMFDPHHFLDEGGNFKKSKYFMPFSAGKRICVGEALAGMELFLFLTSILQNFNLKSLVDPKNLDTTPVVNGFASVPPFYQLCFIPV
CYP2C19 inhib: human CYP2C19 inhibition; P33261; inhibition, % at 5 µM; hit rate 21% among 96,000; CYP2C19 Supersomes, luciferin-H EGE luminescence, 30 min;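 active = CYP2C19 inhibition above a set limit at 5 µM in the primary screen, cut at about 50% in these data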
CYP2C9 inh: blocks human cytochrome P450 2C9. CYP2C9 Supersomes, luciferin-H conversion, luminescence. P11712. inhibition, % at 5 µM. hit rate 20% among 96,000;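 active = blocking of liver enzyme CYP2C9 beyond about 50% at 5 µM, limit read from the data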
HIV Rev-RRE inh: HIV Rev-RRE protein-RNA interaction inhibition; inhibition, % at 8 µM; Rev peptide-RRE RNA binding, FRET; P05866; hit rate 0.79% among 97,000;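 active = inhibition above the screen-wide mean plus 3 SD, cut at about 35% in these data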
Target sequence (P05866 whole entry, looked up): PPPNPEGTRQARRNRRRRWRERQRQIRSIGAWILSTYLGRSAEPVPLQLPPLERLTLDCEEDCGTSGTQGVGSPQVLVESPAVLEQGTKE
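Assay system: Labelled RRE RNA duplex and labelled Rev peptide | Times: 5 min preincubation and 15 min binding, 25 °C | Detection: FRET, ex 480 nm, em 540 and 671 nm | Evaluation: % inhibition of FRET ratio versus controls | Benchmarks: DMSO wells as 0% and neomycin B wells as 100% inhibition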
CYP2C19 activ: increases human CYP2C19 enzyme activity. recombinant CYP2C19, luciferin-H EGE luminescence; active compounds read high; 0 = fully inhibited enzyme, 1 = untreated enzyme. activation factor at 5 µM. 96,000 tested, under 10 active. AID 1025;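 active = activation factor of at least 2 at 5 µM in the primary screen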
Numbers stand for hits; – = inactive; · = not tested or not shown.

SMILES	Cav3 T inh	CYP2C9 act	CYP2C19 inhib	CYP2C9 inh	HIV Rev-RRE inh	CYP2C19 activ
Clc1ccc(-n2ncc3c(NCc4cccs4)ncnc32)cc1	–	·	·	·	–	·
CC(=O)c1c(C)n(CCO)c2ccc(O)cc12	–	–	–	–	–	–
c1cnc(N2CC[N+]3(CCCC3)CC2)nc1	–	–	–	–	–	–
CCN(CCNC(=O)c1cc(C)nn1-c1ccccc1)c1ccccc1	–	–	79	–	·	–
COC(C[C@H]1O[C@H]1[C@H](O)[C@H](C)OCc1ccccc1)OC	–	·	·	·	·	·
O=C(c1cccc(F)c1)N1CCN(S(=O)(=O)c2ccccc2)CC1	–	–	76	–	–	–
CN(Cc1nc(-c2ccncc2)no1)S(=O)(=O)c1ccc(Br)cc1	–	–	89	93	–	–
Cc1ccc(-c2cc(C(=O)N/N=C/c3c(C)nn(C)c3C)c3ccccc3n2)c(C)c1	–	–	94	96	–	–
COc1ccc(-n2c(C)cc(C(=O)CSc3nn4c(=O)c(C(C)(C)C)nnc4s3)c2C)cc1	–	–	58	78	–	–
O=S(=O)(Cc1cc(Oc2ccccc2)nc(-c2ccccc2)n1)c1ccccc1	-5.11	–	58.8	61.2	–	–
Cc1ccc(-n2c(C)nnc2SCC(=O)Nc2ccccc2)cc1	–	·	·	·	–	·
CC(=O)c1cccc(NC(=O)C2CCN(S(=O)(=O)c3ccc(C)cc3)CC2)c1	–	·	·	·	–	·
O=C(Nc1ccccc1C(=O)N1CCOCC1)C1CCCO1 (stereo unspecified)	–	–	–	–	–	–
Cc1noc(C)c1CSCC(=O)OCC(=O)Nc1sccc1C#N	–	–	–	67	–	–
O=C(CSc1ncn(-c2ccccc2)n1)c1cccs1	–	–	94.0	71.0	–	–
O=C(COC(=O)c1ccco1)c1ccc2ccccc2c1	–	–	–	–	–	–
COc1ccc(NC(=O)c2ccc(S(=O)(=O)N3CCOCC3)cc2)c(OC)c1	–	2.6	–	–	–	–
CCOc1ccc(NC(=O)CN(c2cccc(C(F)(F)F)c2)S(C)(=O)=O)cc1	-3.8	–	85	72	–	–
c1ccc(CN2CCN(c3nc(NCc4ccco4)c4ccccc4n3)CC2)cc1	–	–	51	66	–	–
CCCC1(c2ccccc2)NC(=O)N(CC(=O)c2[nH]c(C)c(C(=O)OCC)c2C)C1=O (stereo unspecified)	-5.6	–	94	98	–	–
CCCCN(C(=O)NC(=O)Nc1cc(C)ccc1C)S(C)(=O)=O	–	–	–	56	–	–
Cc1[nH]nc(-c2ccc(OCc3cnn(-c4ccccc4)c3)cc2O)c1Oc1ccccc1F	–	–	–	–	–	–
O=S(=O)(c1ccc(F)cc1)n1ccc(-c2cccc(OCc3ccc(Cl)cc3Cl)c2)n1	–	–	–	–	–	–
COc1ccc(N(CC(=O)NCc2ccc3c(c2)OCO3)S(=O)(=O)c2c(C)nn(C)c2C)cc1	–	–	87.0	–	–	–
CCCOc1ccc2ccccc2c1/C=N/n1c(C)nnc1-n1nc(C)cc1C	-3.3	–	83	–	–	–
SMILES	Cav3 T inh	CYP2C9 act	CYP2C19 inhib	CYP2C9 inh	HIV Rev-RRE inh	CYP2C19 activ
CCN(CC)c1ccc(NC(=O)/C=C/c2cc(Br)ccc2OC)cc1	·	2.2	–	–	–	–
COc1ccccc1CN(C)C(=O)C1COc2ccccc2O1 (stereo unspecified)	–	–	98	–	–	–
COc1ccc(OCCCc2c(C)n[nH]c2C)cc1	·	–	85	69	–	–
COC(=O)c1cc(C(=O)Nc2ccc(C)cn2)cc([N+](=O)[O-])c1	–	–	–	–	–	–
COC(=O)C1C2C=CC(C3CC23)C1C(=O)OCC(=O)c1ccccc1 (stereo unspecified)	–	–	95.3	57.0	–	–
Cc1nn(C(C)C(=O)NNC(=S)Nc2ccc(Cl)cc2)c(C)c1[N+](=O)[O-] (stereo unspecified)	–	–	–	64	–	–
O=C(Nc1ccc(S(=O)(=O)C(F)F)cc1)c1cccc(S(=O)(=O)N2CCOCC2)c1	–	–	–	–	–	–
CCn1c(NC(=O)Nc2ccccc2OC)nc2ccccc21	–	–	–	–	·	–
Cc1nc2c(Br)c3nc(C(F)(F)F)[nH]c3c(Br)c2[nH]1	–	–	–	–	–	–
COc1ccc(SCc2noc(C(=O)NC(C)C)c2C(=O)O)cc1	–	–	–	–	–	–
COc1ccc(S(=O)(=O)Nc2ccc(F)c(Cl)c2)cc1OC	–	–	100	56	·	–
COc1ccc(NC(=O)C(C)NS(=O)(=O)c2ccc(NC(C)=O)cc2)cc1Cl (stereo unspecified)	–	·	·	·	–	·
C=CCn1c(N)c(C(=O)NCCC2=CCCCC2)sc1=S	–	–	–	–	–	–
O=C(c1cnsn1)N1CCN(c2ccccc2)CC1	–	–	–	–	–	–
CCN(CC)S(=O)(=O)c1cc(Br)c(C)cc1OC	·	2	–	–	–	–
CC(C)OCCCN1C(=O)c2ccccc2C1C(=O)NC1CCCCC1 (stereo unspecified)	–	–	–	–	–	–
CCOC(=O)CSc1nnc2n(C3CCCCC3)c(=O)c3c4c(sc3n12)CCCC4	–	–	54	63	·	–
COC(=O)c1ccccc1NC(=O)C12CCC(C)(C(=O)O1)C2(C)C (stereo unspecified)	–	–	57	–	–	–
O=c1c(=NNc2ccccc2Cl)c(=O)c2ccccc12	–	–	60.3	–	–	–
CCOC(=O)C1=C(c2ccccc2)NC(SCC(=O)Nc2cccc(C)c2)=C(C#N)C1c1ccco1 (stereo unspecified)	–	–	60	92	–	–
C=CCNC(=O)c1c(-c2c(F)cccc2Cl)noc1C	–	–	–	–	–	–
CC1CCN(S(=O)(=O)c2csc(C(=O)Nc3ccccc3)c2)CC1	–	–	–	–	–	–
COc1ccc(OC)c2sc(NC(=O)C3CC3)nc12	–	–	–	57	–	–
O=C(COC(=O)C1CCN(C(=O)c2ccc(Cl)cc2)CC1)c1ccco1	–	–	–	–	–	–
COc1ccc(N2CCN(C(=O)c3ccc4c(c3)OCO4)CC2)cc1	·	–	–	–	–	–
Cc1ccc(-c2n[nH]c(=S)n2/N=C/C=C/c2ccccc2[N+](=O)[O-])cc1	–	–	–	58	–	–
